Data set [1] in a line: Drug metabolism in cynomolgus monkey liver microsomes assessed as formation of 2-hydroxy-3-(4-((6-methoxy-1-methyl-1H-benzo[d]imidazol-2-yl)methoxy)phenyl)propanamide at 20 uM after 2 hrs by radio-HPLC/LC-MS/MS analysis in presence of NADPH-generating system and NADPH-generating system/SAM. Type of data set: ADME, Macaca fascicularis. On the technique in general: Microsomes from liver hold many membrane-bound enzymes, among them those of drug oxidation.

A further data set addresses T1, Cytochrome P450 2C8 (Homo sapiens, UniProt P10632).
T1 sequence (P10632 whole entry): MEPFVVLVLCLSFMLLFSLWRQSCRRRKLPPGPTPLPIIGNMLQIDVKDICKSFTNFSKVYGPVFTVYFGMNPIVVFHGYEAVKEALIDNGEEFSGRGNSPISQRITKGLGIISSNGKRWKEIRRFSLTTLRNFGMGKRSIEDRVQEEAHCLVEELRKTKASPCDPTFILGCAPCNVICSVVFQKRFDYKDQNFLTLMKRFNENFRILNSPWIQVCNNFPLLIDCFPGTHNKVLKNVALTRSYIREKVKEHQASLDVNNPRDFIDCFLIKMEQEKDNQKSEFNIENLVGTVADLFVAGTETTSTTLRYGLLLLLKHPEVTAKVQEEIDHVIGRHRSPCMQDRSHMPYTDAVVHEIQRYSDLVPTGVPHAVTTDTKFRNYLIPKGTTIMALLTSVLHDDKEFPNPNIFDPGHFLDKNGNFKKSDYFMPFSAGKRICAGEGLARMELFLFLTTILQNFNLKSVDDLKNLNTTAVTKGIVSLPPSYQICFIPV
Briefly: Activity of human CYP2C8 expressed in microsomes isolated from baculovirus infected insect cell assessed as enzyme-mediated 3-(4-((6-methoxy-1-methyl-1H-benzo[d]imidazol-2-yl)methoxy)phenyl)-2-(methylsulfinyl)propanamide formation at 20 uM after 2 hrs by radio-HPLC/LC-MS/MS analysis in presence of NADPH-generating system/SAM. The format is ADME.

Data set [2] deals with T2, Cytochrome P450 1A2 (Homo sapiens, UniProt P05177).
T2 sequence (P05177 whole entry): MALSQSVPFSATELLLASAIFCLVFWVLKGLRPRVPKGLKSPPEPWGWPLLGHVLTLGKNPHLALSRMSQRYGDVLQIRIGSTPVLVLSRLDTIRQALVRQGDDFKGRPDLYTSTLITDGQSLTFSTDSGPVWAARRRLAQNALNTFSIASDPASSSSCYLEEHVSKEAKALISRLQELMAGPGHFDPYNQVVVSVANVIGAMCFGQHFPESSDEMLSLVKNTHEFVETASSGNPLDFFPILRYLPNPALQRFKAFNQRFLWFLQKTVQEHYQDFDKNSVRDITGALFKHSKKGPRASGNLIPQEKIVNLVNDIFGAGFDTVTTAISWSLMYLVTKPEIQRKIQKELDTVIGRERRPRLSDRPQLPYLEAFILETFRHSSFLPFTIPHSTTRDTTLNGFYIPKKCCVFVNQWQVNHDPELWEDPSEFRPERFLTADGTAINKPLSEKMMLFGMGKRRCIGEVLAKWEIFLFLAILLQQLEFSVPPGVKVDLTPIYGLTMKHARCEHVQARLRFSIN
Kind of data set: Activity of human CYP1A2 expressed in microsomes isolated from baculovirus infected insect cell assessed as enzyme-mediated 2-mercapto-3-(4-((6-methoxy-1-methyl-1H-benzo[d]imidazol-2-yl)methoxy)phenyl)propanamide formation at 20 uM after 2 hrs by radio-HPLC/LC-MS/MS analysis in presence of NADPH-generating system and NADPH-generating system/SAM. The format is ADME. An outline of the steps:
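Baculovirus/insect-cell microsomes expressing single human CYPs, 1 mg/ml protein, with 50 mM potassium phosphate (pH 7.4) or 100 mM Tris-HCl (pH 7.5). NADPH-generating system: 2 mM NADP⁺, 20 mM glucose 6-phosphate, 2 units/ml G6PDH, 10 mM MgCl₂. [¹⁴C]rivoglitazone at 20 μM, 2 h at 37°C with shaking. Control used insect-cell control supersomes. Stopped with acetonitrile; supernatant concentrated under nitrogen; metabolites analysed by radio-HPLC, LC-MS and LC-MS/MS.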

A short description of data set [3]: Drug metabolism in rat hepatocytes assessed as formation of 2-hydroxy-3-(4-((6-methoxy-1-methyl-1H-benzo[d]imidazol-2-yl)methoxy)phenyl)propanamide at 30 uM after 3 hrs by radio-HPLC/LC-MS/MS analysis in presence of NADPH-generating system and NADPH-generating system/SAM. The format is ADME, cell-based, Hepatocyte.
Data set [4] in a line: Drug metabolism in monkey hepatocytes assessed as formation of 3-(4-((6-methoxy-1-methyl-1H-benzo[d]imidazol-2-yl)methoxy)phenyl)-2-(methylthio)propanoic acid at 30 uM after 3 hrs by radio-HPLC/LC-MS/MS analysis in presence of NADPH-generating system/SAM and UDPGA/SAM. The following applies: cynomolgus monkey.
For the next data set, the system named is Liver microsome. Briefly: Drug metabolism in Sprague-Dawley rat liver microsomes assessed as formation of 3-(4-((6-methoxy-1-methyl-1H-benzo[d]imidazol-2-yl)methoxy)phenyl)-2-(methylthio)propanamide at 20 uM after 2 hrs by radio-HPLC/LC-MS/MS analysis in presence of NADPH-generating system/SAM. Type of data set: ADME.
Data set [5] can be described thus: Drug metabolism in rat hepatocytes assessed as formation of (2S,3S,4S,5R,6R)-6-((1-carboxy-2-(4-((6-methoxy-1-methyl-1H-benzo[d]imidazol-2-yl)methoxy)phenyl)ethylthio)carbonylamino)-3,4,5-trihydroxytetrahydro-2H-pyran-2-carboxylic acid at 30 uM after 3 hrs by radio-HPLC/LC-MS/MS analysis in presence of UDPGA and UDPGA/SAM. Type of data set: ADME, cell-based, Hepatocyte.

The target of data set [6] is T2, Cytochrome P450 1A2. Briefly: Activity of human CYP1A2 expressed in microsomes isolated from baculovirus infected insect cell assessed as enzyme-mediated 3-(4-((6-methoxy-1-methyl-1H-benzo[d]imidazol-2-yl)methoxy)phenyl)-2-(methylsulfonyl)propanamide formation at 20 uM after 2 hrs by radio-HPLC/LC-MS/MS analysis in presence of NADPH-generating system/SAM. Type of data set: ADME.

One molecule from ChEMBL document CHEMBL3526048, “In vitro metabolism of rivoglitazone, a novel peroxisome proliferator-activated receptor γ agonist, in rat, monkey, and human liver microsomes and freshly isolated hepatocytes” (Drug Metab Dispos, 2011) can be followed below.

Structures are written as SMILES.

Regarding `COc1ccc2nc(COc3ccc(C[14CH]4SC(=O)NC4=O)cc3)n(C)c2c1.Cl` (racemic), the Drug metabolism result was “metabolite_detected” in data set [1]; “metabolite_not_detected” at Cytochrome P450 2C8; “metabolite_detected” on Cytochrome P450 1A2 [2]; “metabolite_not_detected” in data set [3]; “metabolite_not_detected” in data set [4]; “metabolite_detected” in the data set with Liver microsome. Besides, the Drug metabolism result in data set [5] is reported as “metabolite_detected”; at Cytochrome P450 1A2 [6], “metabolite_not_detected”.
